# Bioassay records deposited in PubChem BioAssay by Sanford-Burnham Center for Chemical Genomics.
# Apaf-1 inh = human Apaf-1 inhibition. O14727. actives 0.71% (n = 330,000). reconstituted apoptosome caspase-3 activity, DEVD-Rh110 fluorescence. AID 489030. inhibition, % at 20 µM; active = inhibition of at least 40% at 20 µM;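 note: plate controls were DMSO wells for no effect and DEVD-CHO caspase inhibitor wells for full effect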
#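 Material: reconstituted apoptosome with Apaf-1, cytochrome c, caspase-9, procaspase-3, dATP. Technique: Rh110 fluorescence intensity. Buffer or medium: pH 7.5 Hepes buffer with CHAPS, BSA, DTT. Times: 30 min plus 50 min, RT.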
# SENP7 inh = blocks the human protease SENP7; Q9BQF6; recombinant SENP7, Z-RLRGG-aminoluciferin luminescence, 40 min; inhibition, % at 5 µM; actives 1.5% (n = 330,000); AID 434973;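 active = inhibition above about 50% at the single test dose, limit read from the data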;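 note: plate controls were DMSO with enzyme for no effect and no enzyme buffer wells for full effect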
# Target sequence (Q9BQF6 706-1050 limits assumed): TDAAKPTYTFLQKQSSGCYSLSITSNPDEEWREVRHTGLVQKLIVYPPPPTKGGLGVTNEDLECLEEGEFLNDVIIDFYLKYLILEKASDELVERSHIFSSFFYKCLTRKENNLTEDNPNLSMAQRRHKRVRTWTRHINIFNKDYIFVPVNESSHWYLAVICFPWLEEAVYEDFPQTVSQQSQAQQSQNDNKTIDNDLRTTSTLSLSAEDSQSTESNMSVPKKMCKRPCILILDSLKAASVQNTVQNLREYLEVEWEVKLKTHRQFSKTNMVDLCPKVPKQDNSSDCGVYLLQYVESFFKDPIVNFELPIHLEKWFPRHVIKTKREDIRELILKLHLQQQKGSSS
# SENP6 inh = SENP6 protease inhibition; Q9GZR1; inhibition, % at 10 µM; actives 1.8% (n = 330,000); Recombinant SENP6 catalytic domain, aminoluciferin luminescence; AID 2599;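 active = inhibition above about 50% at the single tested dose, limit read from the data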;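 note: plate controls were DMSO wells with enzyme for no effect and DMSO wells lacking enzyme for full effect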
# SENP8 block-1 = SENP8 protease inhibition; inhibition, % at 10 µM; purified SENP8, Z-RLRGG-aminoluciferin cleavage, luminescence; AID 2540; actives 1.2% (n = 330,000); Q96LD8; in the data active = inhibition above about 50%
# SENP8 block-2 = inhibitors of human SENP8 protease; Q96LD8; recombinant SENP8, Nedd8 substrate fluorescence; inhibition, % at 20 µM; actives 0.64% (n = 360,000); in the data active = inhibition mostly above about 40%, no sharp cut-off; inactive = mostly below about 27%
# UBC13 inh = inhibitors of human UBC13 polyubiquitin chain formation; TR-FRET; P61088; actives 0.47% (n = 330,000); inhibition, % at 20 µM; in the data active = inhibition above about 45%, passing the limit was not always enough
# Target sequence (P61088 whole entry, looked up): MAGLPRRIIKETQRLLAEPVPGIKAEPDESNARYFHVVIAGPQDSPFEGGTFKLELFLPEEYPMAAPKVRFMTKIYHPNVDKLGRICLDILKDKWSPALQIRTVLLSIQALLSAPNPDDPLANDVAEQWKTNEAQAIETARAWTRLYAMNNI
# Casp3 UBC13 ctr = counter-screen for UBC13 inhibitors: human caspase-3 inhibition; inhibition, % at 20 µM; actives 4% (n = 1,400); AID 488856; Recombinant caspase-3, Caspase-Glo 3/7 luminescence, 60 min; shares compounds with UBC13 inh;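 active = mean inhibition across replicates above about 26%, limit read from the data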;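 note: plate controls were DMSO with caspase-3 for no effect and DMSO wells lacking enzyme for full effect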
# UBC13 confirm = human UBC13 polyubiquitin inhibition, confirmed; shares compounds with UBC13 inh; UBC13 polyubiquitination, TR-FRET, biochemical; inhibition, % at 10 µM; actives 68% (n = 1,400); AID 488859; in the data active = inhibition above about 45%
# Apaf-1 inh conf2 = Apaf-1 inhibition, single-dose confirmed. shares compounds with Apaf-1 inh. reconstituted apoptosome, caspase-3 DEVD-Rh110 fluorescence. inhibition, % at 20 µM. actives 25% (n = 1,800);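 active = mean inhibition of at least 40% at 20 µM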;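 note: plate controls were DMSO wells for no effect and DEVD-CHO caspase inhibitor control wells for full effect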
# Rh110 interf inh = Rh110 signal interference in Apaf-1 inhibitor counter-screen | Rh110 fluorescence interference, quenched caspase reaction | 1,800 tested, under 10 active | shares compounds with Apaf-1 inh | activation (fluorescence interference), % at 20 µM;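 active = signal rise of 40% or more at 20 µM, treated as a fluorescence artifact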
# Apaf1 inh interf = Apaf-1 inhibitor counter-screen fluorescence artifact; fluorescence interference counterscreen, Apaf-1 assay format; shares compounds with Apaf-1 inh; IC50, µM; AID 588538; 460 tested, under 10 active; call rule not given here
# An asterisk follows results filed as active; i = inactive; · = no result given; ! = repeats disagree. This is a sample that favours compounds with a hit; in the whole collection about 3% have one here.
SMILES,Apaf-1 inh,SENP7 inh,SENP6 inh,SENP8 block-1,SENP8 block-2,UBC13 inh,Casp3 UBC13 ctr,UBC13 confirm,Apaf-1 inh conf2,Rh110 interf inh,others
CN(C)CCCN(C(=O)c1ccc(S(=O)(=O)N2CCc3ccccc3C2)cc1)c1nc2ccc(F)cc2s1,70*,-1,13,-2,13,55*,6,99*,46*,5,Apaf1 inh interf=>100
COc1ccc(C(CCN2CCCCC2)c2c(OC)cc(OC)c3c(-c4ccccc4)cc(=O)oc23)cc1 (centres undefined),55*,-4,-15,1,-155,68*,-4,37,27,6,
C[C@@H](CN1CCC[C@H]1CN1C(N)=NC[C@@H]1Cc1ccccc1)N1C[C@@H](Cc2ccccc2)N(CCc2ccc(Cl)c(Cl)c2)C1=N,74*,8,-20,0,18,63*,-5,70*,29,5,
C/C=C/c1cccc(-c2nc(C(=O)NC3CCC3)cc3c2[C@@H](CCO)N(S(=O)C(C)(C)C)C3)c1 (some centres undefined),·,·,·,·,-48,·,·,·,·,·,
CCOC(=O)C1=CCC(c2ccccc2Cl)N(S(=O)(=O)c2ccc(C)cc2)C1 (centres undefined),·,·,·,·,-11,·,·,·,·,·,
c1ccc(C[C@H]2CN=C(Nc3ccccc3)N2CCCC2CCCCC2)cc1,47*,9,0,-2,26,48*,-1,26,1,3,
CCC[C@@H](CN1CCC[C@H]1CN1C(N)=NC[C@H]1CC(C)C)N1C[C@@H](Cc2ccccc2)N(CCc2ccc(Cl)c(Cl)c2)C1=N,68*,-4,-7,-8,19,82*,0,89*,25,9,
COc1cc(-c2coc3c(C(=O)NCc4cccc(Cl)c4)cccc23)ccc1O,·,·,·,·,2,·,·,·,·,·,
COc1cccc(CNC(=O)[C@@H]2CCCN2C(=O)[C@H]2CCCCN2C(=O)OC(C)(C)C)c1,·,·,·,·,22,·,·,·,·,·,
CCOC(=O)C1=C(c2ccccc2)NC(N)=NC1c1ccc(OCc2ccc(C(=O)OC)cc2)cc1 (centres undefined),61*,6,-7,-9,29,55*,-4,92*,62*,-8,Apaf1 inh interf=>100
CN1CCN(CC(=O)N2CCn3c4c(c5cc(C6CCCCC6)ccc53)CCCC42)CC1 (centres undefined),58*,-4,-10,-13,-85,90*,1,103*,37,7,
Cc1cc(C)c2cc(C#N)c(NCCNC(=O)c3ccccn3)nc2c1,·,·,·,·,-393,·,·,·,·,·,
NC1=NC[C@@H](CC2CCCCC2)N1CCc1cc(C(F)(F)F)cc(C(F)(F)F)c1,79*,-5,-42,-5,4,91*,-4,101*,50*,29,Apaf1 inh interf=>100
Clc1ccc(-n2nnc(-c3cccnc3Cl)n2)cn1,3,7,-11,-14,i,5,·,·,·,·,
CCCCn1nnnc1C1(C)CCC(=O)N1Cc1ccc(C)cc1 (centres undefined),·,·,·,·,10,·,·,·,·,·,
O=C(NC1CC1)c1[nH]c(C(F)(F)F)nc1-c1ccccc1,·,·,·,·,32,·,·,·,·,·,
CN1C[C@@H](CO)O[C@@H](n2cnc3c(N4CCOCC4)ncnc32)C1,·,·,·,·,4,·,·,·,·,·,
CCOC(=O)c1ccc2nc(NC(=O)C(C)C)sc2c1,7,11,12,8,-11,3,·,·,·,·,
FC(F)(F)c1cc(CCN2CCNC[C@@H]2Cc2ccccc2)cc(C(F)(F)F)c1,57*,-1,-28,-17,11,64*,0,51*,21,8,
C#CCOCCOCCOCCNc1nc(N2CCN(C(=O)CCCCCCCCCCNC(=O)[C@H](CCCCN)n3cc(CCO)nn3)CC2)nc(N2CCN(C(=O)CCCCCCCCCCNC(=O)[C@H](CCCCN)n3cc(CCO)nn3)CC2)n1,64*,-2,-2,1,6,117*,3,125*,46*,1,Apaf1 inh interf=>100
COC(=O)C1=C(C)N(Cc2ccccc2)C(=NCc2ccccc2)N[C@H]1c1cccc(F)c1,41*,-10,-15,-12,7,67*,-4,18,18,10,
O=C(NCC1CCOCC1)c1ccc(-c2ccc(F)c(F)c2)c2ccoc12,·,·,·,·,-18,·,·,·,·,·,
c1coc(-c2nnc(-c3cccs3)o2)c1,-3,16,3,-7,-230,1,·,·,·,·,
CC(=O)Nc1cccc(-c2ccnc3c2CC(C(=O)NCc2ccc(N4CCN(C)CC4)cc2)O3)c1 (centres undefined),·,·,·,·,-27,·,·,·,·,·,
CCN1CCN(Cc2ccc(NC(=O)c3ccc(C)c(NC(=O)c4cc(-c5ccc(Br)cc5)n[nH]4)c3)cc2C(F)(F)F)CC1,45*,-1,-11,-14,10,72*,2,65*,22,-2,
SMILES,Apaf-1 inh,SENP7 inh,SENP6 inh,SENP8 block-1,SENP8 block-2,UBC13 inh,Casp3 UBC13 ctr,UBC13 confirm,Apaf-1 inh conf2,Rh110 interf inh,others
CCCCCCCCCCCCCCCC[n+]1cccc(C(=O)N(CC)CC)c1,74*,1,-33,-39,17,70*,-2,94*,72*,20,Apaf1 inh interf=>100
COc1cccc(CN=C2Nc3ccccc3CS2)c1,16,33,48,34,4,2,·,·,·,·,
COc1ccccc1-c1cnc(C(O)c2ccc(SC)cc2)[nH]1 (centres undefined),·,·,·,·,12,·,·,·,·,·,
CCC(C)[C@H]1CN=C(N)N1CCc1cc(C(F)(F)F)cc(C(F)(F)F)c1 (some centres undefined),57*,4,-18,4,15,79*,-3,46*,22,-2,
CCCCCCCCCCCCCCCC[n+]1ccc(/C=N/O)cc1,80*,12,-23,5,23,91*,-2,88*,58*,17,Apaf1 inh interf=>100
O=C(/C=C/c1ccc([N+](=O)[O-])cc1)c1ccco1,-11,-2,-1,1,26,8,·,·,·,·,
